Source: PMC9385543 (International Journal for Parasitology: Drugs and Drug …, 2022)
Read-outs that look alike come from different tables or passages of the source.

Legend:
[1] = test system: Theileria equi; assay: In vitro growth inhibitory assay of Theileria equi in MASP culture; format: cell-based; settings: for in vitro growth inhibition versus control well: p < 0.05; for morphological changes observed in treated parasites: in vitro treatment, at 96 h, Giemsa-stained smears; for IC50: read-out: IC50 value for growth inhibition of T. equi
Outline: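 T. equi-infected horse RBCs from MASP culture, diluted to 1% parasitaemia with uninfected ELISA-negative horse RBCs. Medium: M199 with 40% equine serum, antibiotics and 200 μM hypoxanthine. Test compounds at 1–200 μM or 125–1000 nM, triplicate wells, 96 h at 37 °C under 5% CO2/3% O2; drug medium renewed every 24 h. Percent parasitaemia followed over time; IC50 by curve fitting; two-way ANOVA with Bonferroni (p < 0.05).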

[2] = test system: Theileria equi; assay: Viability test; format: cell-based
Outline: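 After 96 h exposure in the growth assay, treated or untreated infected RBCs were moved into drug-free complete medium with fresh uninfected horse RBCs. Cultured a further 72 h at 37 °C under micro-aerophilic gas, with medium replaced every 24 h. Parasite recrudescence/viability was scored on Giemsa-stained blood smears.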

[3] = test system: horse RBCs; assay: In vitro haemolytic assay; format: cell-based
[4] = In vitro cytotoxicity assay; format: cell-based, horse; settings: horse, PHA-stimulated horse PBMCs
[5] = test system: horse PBMCs; assay: In vitro cytotoxicity assay; format: cell-based
[6] = 48 h, 72 h and 96 h, 250 nM–1000 nM

| Structure (SMILES) | in vitro growth inhibition versus control well ([1]; 24 h, 750 and 1000 nM) | in vitro growth inhibition versus control well [1, 6] | morphological changes observed in treated parasites [1] | IC50 ([1]; 96 h of culture) | parasite multiplication in the viability test ([2]; after 96 h treatment with 500 nM–1000 nM) | haemolytic activity on horse RBCs ([3]; highest concentration of 2000 μM) | in vitro growth inhibition versus control well ([1]; 24 h, 100 μM and 200 μM) | in vitro growth inhibition versus control well ([1]; 48 h, 72 h and 96 h, 5 μM–200 μM) | IC50 ([1]; Theileria equi, 96 h) | parasite multiplication in the viability test ([2]; after 96 h treatment with 50 μM–200 μM) | CC50 at 24 h [4] | Specific selective index (SSI) with respect to host's PBMC ([5]; CC50 on horse PBMCs / IC50 on T. equi) | cytotoxicity to horse PBMCs ([5]; highest concentration 1000 μM, 24 h) | haemolytic activity on horse RBCs ([3]; 10 μM–2000 μM, 90 min) | Specific selective index (SSI) with respect to host's RBC ([3]; CC50 on horse RBCs / IC50 on T. equi) | in vitro growth inhibition versus control well ([1]; 24 h, 500, 750 and 1000 nM) | parasite multiplication in the viability test ([2]; after 96 h treatment with 750 nM and 1000 nM) |
| --- | --- | --- | --- | --- | --- | --- | --- | --- | --- | --- | --- | --- | --- | --- | --- | --- | --- |
| CCCCCCCCCCCC[N+](C)(C)C.[Br-] [DDTAB, dodecyl trimethyl ammonium bromide] | significant difference | significant (p < 0.05) growth inhibition | devoid of internal structures, showing pycnotic and degenerative appearances | 0.47 µM | failed to multiply further | more | – | – | – | – | – | – | – | – | – | – | – |
| C[N+](C)(C)CCCCCCCCCC[N+](C)(C)C [DMB, Decamethonium bromide] | – | – | devoid of internal structures, showing pycnotic and degenerative appearances | – | – | – | significant difference | significant (p < 0.05) growth inhibition | 14 µM | failed to multiply further | 7200 µM | 514.50 | less than 10% | < 3% | 16035.38 | – | – |
| CCCCCCCCCC[N+](C)(C)C.[Br-] [DTAB, Decyl trimethyl ammonium bromide] | – | significant (p < 0.05) growth inhibition | devoid of internal structures, showing pycnotic and degenerative appearances | 0.558 µM | – | – | – | – | – | – | – | – | – | < 3% | – | significant difference | failed to multiply further |
